KDM4C inh: inhibitors of GASC-1 (KDM4C) histone demethylase, primary screen, biochemical, single concentration HTS | Lysine-specific demethylase 4C (Homo sapiens), Q9H3R0 | GST-KDM4C 2-372, H3K9me3 peptide, LANCE TR-FRET | inhibition, % at 12.5 µM | 96,000 tested, 0.15% active;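 active means mean replicate inhibition above about 25%, with at least 55% of replicates also reaching it, limit read from the data, passing the limit was not always enough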
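Material: GST-tagged GASC-1 (JMJD2C) catalytic fragment, aa 2-372 / Quantity: enzyme final amount 10 nM / Medium: HEPES buffer, pH 7.5, plus ascorbate / Doses: one test concentration per compound / Incubation: 30 min reaction, 60 min detection, RT / Measured by: LANCE TR-FRET / Read-out: inhibition from TR-FRET ratio decrease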
IDH1 mut inh: inhibitors of IDH1 R132H reductase, primary screen, biochemical, plate reader, single point | diaphorase/resazurin fluorescence, 60 min | 70,000 tested, 0.18% active | inhibition, % at 10 µM; in the data active means inhibition above about 34%;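 further: 0% = DMSO and 100% = no enzyme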
Target sequence (O75874 whole entry R132H): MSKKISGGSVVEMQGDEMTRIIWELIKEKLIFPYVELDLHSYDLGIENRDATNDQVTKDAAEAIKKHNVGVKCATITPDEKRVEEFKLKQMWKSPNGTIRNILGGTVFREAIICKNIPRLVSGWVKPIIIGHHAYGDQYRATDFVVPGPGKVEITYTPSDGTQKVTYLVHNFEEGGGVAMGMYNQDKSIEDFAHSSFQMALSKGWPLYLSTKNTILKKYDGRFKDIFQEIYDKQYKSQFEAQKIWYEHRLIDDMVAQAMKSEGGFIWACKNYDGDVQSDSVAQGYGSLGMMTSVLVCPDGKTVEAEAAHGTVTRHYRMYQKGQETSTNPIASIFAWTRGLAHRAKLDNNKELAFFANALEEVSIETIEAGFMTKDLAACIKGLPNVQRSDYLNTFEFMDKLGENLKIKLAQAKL
Pf Dd2 inh: P. falciparum Dd2 growth inhibitors, primary screen, SYBR Green fluorescence, single dose replicates; activity change, % at 10 µM; AID 1159554, 2015; 94,000 tested, 2.3% active; 72 h; stronger effect = lower value; in the data active means activity change below about -80%
T cruzi growth: T. cruzi intracellular proliferation inhibitors, primary screen, cell-based, beta-gal Tulahuen parasites, NIH3T3 host, luminescence. AID 624255, 2012. T. cruzi beta-gal in NIH3T3, GalScreen luminescence, 90 h. 77,000 tested, 5.9% active. inhibition, % at 8.34 µM;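 active means mean inhibition above about 93%, with at least 55% of replicates each passing it, limit read from the data, passing the limit was not always enough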
* marks the source's active call; other numbers are inactive results; / = no result shown; ! = not active in a repeat. A selection: hits, their analogues and other compounds. The true share with any hit is near 5.8%.

SMILES	KDM4C inh	IDH1 mut inh	Pf Dd2 inh	T cruzi growth
COc1ccc(CN(C)C[C@H]2OCCCC[C@H](C)Oc3ccc(NS(=O)(=O)c4ccc(OC)cc4)cc3C(=O)N([C@@H](C)CO)C[C@H]2C)cc1	1.4	-0.8	-83.2*	/
C[C@@H]1CN([C@H](C)CO)C(=O)c2cc(NC(=O)NC3CCCCC3)ccc2O[C@@H](C)CCCCO[C@H]1CN(C)C(=O)Nc1ccc(C(F)(F)F)cc1	0.2	0.1	/	/
N#C[C@@H]1[C@H](c2ccc(C3=CCCC3)cc2)[C@H](CO)N1S(=O)(=O)c1cccc(F)c1	4.3	/	-24.0	36.9
C[C@H](NC(=O)C[C@@H]1CC[C@H](NC(=O)c2cccnc2)[C@H](CO)O1)c1ccccc1	-0.5	-0.2	3.0	1.0
C[C@@H]1CN([C@@H](C)CO)C(=O)c2cc(NC(=O)Nc3ccc(F)cc3)ccc2O[C@@H](C)CCCCO[C@H]1CN(C)C(=O)C1CCCCC1	0.1	2.0	-52.2	82.2
C[C@H]1CN([C@@H](C)CO)C(=O)c2cc(-c3cncnc3)cnc2O[C@H]1CN(C)C(=O)CN1CCOCC1	1.7	0.1	19.3	/
OC[C@H]1[C@@H](c2ccc(C#CC3(O)CCCC3)cc2)[C@@H]2CN(Cc3cncnc3)CCCCN12	-0.5	/	3.6	21.5
CCc1cnc(N2[C@H](CO)[C@H](c3ccc(C#CC(C)C)cc3)[C@@H]2C#N)s1	1.7	/	2.2	89.4
COCC#Cc1ccc2c(c1)O[C@@H](CN(C)C(=O)COC)[C@@H](C)CN([C@@H](C)CO)S2(=O)=O	2.6	-0.7	10.4	6.0
CCCN(C)C[C@H]1OCCCC[C@@H](C)Oc2ccc(NS(=O)(=O)c3c(C)noc3C)cc2C(=O)N([C@@H](C)CO)C[C@H]1C	-1.0	-0.3	-85.3*	/
COc1ccc(NC(=O)N(C)C[C@@H]2Oc3c(NC(=O)c4nc5ccccc5s4)cccc3C(=O)N([C@@H](C)CO)C[C@H]2C)cc1	-1.0	0.3	-87.2*	23.5
Cc1ccc(NC(=O)CN(c2ccc(C)c(Cl)c2)S(C)(=O)=O)c(C)c1	/	0.2	/	/
Cc1ccc(C2C(C(=O)c3cccs3)C(=O)C(=O)N2CCN(C)C)o1 (stereo unspecified)	/	0.4	/	/
COc1ccccc1S(=O)(=O)N(C)C[C@@H]1Oc2cc(C#CCC(C)C)ccc2S(=O)(=O)N([C@H](C)CO)C[C@@H]1C	-0.6	-1.7	-85.1*!	45.6
COc1ccc2c3c([nH]c2c1)[C@H](CO)N(C(=O)Nc1ccc(F)cc1)CC31CCN(S(=O)(=O)c2cccc(C)c2)CC1	0.7	/	-82.6*	/
COCC#Cc1ccc([C@@H]2[C@H](CO)N3C(=O)CN(C(=O)Nc4ccc(F)cc4)C[C@@H]23)cc1	-0.3	/	10.8	/
C[C@H](CO)N1C[C@H](C)[C@H](CN(C)Cc2ccc(Cl)c(Cl)c2)Oc2c(NC(=O)CCCCCC(=O)Nc3ccccc3N)cccc2C1=O	-0.3	0.5	-88.4*	/
COCC(=O)N1CC(=O)N2[C@H](CO)[C@@H](c3ccc(C#CC4CC4)cc3)[C@@H]2C1	16.5	/	-29.9	/
COCC(=O)N(C)C[C@@H]1Oc2cc(C#Cc3ccccc3)ccc2S(=O)(=O)N([C@H](C)CO)C[C@@H]1C	-0.9	-4.5	-81.8*	16.2
COCC(=O)N1[C@H](C#N)[C@@H](c2ccccc2-c2ccccc2)[C@H]1CO	-0.5	/	-92.8*	/
C[C@@H]1CN([C@H](C)CO)S(=O)(=O)c2ccc(C#CC3CCCC3)cc2O[C@@H]1CN(C)C(=O)C1CC1	0.0	-3.4	-61.6	-93.7
COC(=O)C[C@@H]1CC[C@@H]2[C@@H](COc3ccc(NS(=O)(=O)c4cccc(F)c4)cc3C(=O)N2C)O1	2.1	/	19.3	19.0
COCCN(C[C@@H]1[C@@H](c2ccccc2)[C@H](CO)N1C(C)=O)C(=O)c1ccccc1	-4.2	/	8.4	10.8
C/C=C/c1ccc([C@H]2[C@H](CO)N(S(=O)(=O)CC)C23CN(C(=O)CC)C3)cc1	0.9	/	-3.9	/
COc1ccc(S(=O)(=O)N(C)C[C@@H]2OCCCC[C@H](C)Oc3ccc(NC(=O)c4ccccc4)cc3C(=O)N([C@@H](C)CO)C[C@H]2C)cc1	-1.3	-2.5	-84.2*	64.0
SMILES	KDM4C inh	IDH1 mut inh	Pf Dd2 inh	T cruzi growth
CCCNC(=O)N1[C@H](CO)[C@@H](c2ccccc2)[C@H]1CNC(=O)c1cccc(F)c1	-4.1	/	-54.2	-15.5
C[C@@H]1CN([C@H](C)CO)C(=O)c2cc(NC(=O)Nc3ccccc3)ccc2O[C@@H]1CN(C)Cc1ccc(C(=O)Nc2ccccc2N)cc1	-1.6	/	-85.1*	36.5
Cc1nnc(SCC(=O)Nc2ccc(Cl)cc2)n1-c1ccccc1	/	0.2	/	/
COc1ccc2c3c(n(C)c2c1)[C@@H](CO)N(C(=O)CC1CC1)CC31CN(Cc2ccncc2)C1	1.2	/	-20.9	/
C[C@@H]1CN([C@@H](C)CO)C(=O)c2cccc(NC(=O)CCCCCC(=O)Nc3ccccc3N)c2O[C@@H]1CN(C)C(=O)Nc1ccc(F)cc1	-1.1	/	-86.4*	/
O=S(=O)(N[C@H]1CC[C@@H](CCn2cc(C3(O)CCCC3)nn2)O[C@@H]1CO)c1ccc(F)cc1	35.9*	8.2	-6.3	-52.0
OC[C@@H]1[C@@H](c2ccc(-c3cccc(F)c3)cc2)[C@H]2CN(Cc3cncnc3)CCCCN12	0.4	/	-5.6	60.3
C[C@H]1CN([C@@H](C)CO)C(=O)c2cc(NC(=O)Nc3ccc(C(F)(F)F)cc3)ccc2O[C@@H]1CN(C)Cc1ccc(C(=O)Nc2ccccc2N)cc1	0.2	0.0	-93.2*	-97.3
CCCC#Cc1ccc([C@@H]2[C@@H](C#N)N(C(=O)C3CCOCC3)[C@H]2CO)cc1	-1.1	/	-23.3	63.1
C[C@H]1CCCCO[C@H](CN(C)CC2CCCCC2)[C@@H](C)CN([C@@H](C)CO)C(=O)c2cc(NC(=O)Nc3cccc4ccccc34)ccc2O1	-4.5	/	-85.4*	120.8
COc1ccc2c3c([nH]c2c1)[C@@H](CO)N(C(=O)Nc1ccc(F)cc1)CC31CCN(Cc2cc(-c3ccccc3)on2)CC1	-0.2	/	-82.7*	/
CCCC#Cc1ccc([C@H]2[C@@H](C#N)N(C(=O)C3CCC3)[C@H]2CO)cc1	0.0	/	-55.2	92.6
O=C(c1ccc(F)cc1)N1CCCCN2[C@@H](CO)[C@H](c3ccc(C#CC4(O)CCCC4)cc3)[C@@H]2C1	1.8	/	-3.5	62.4
O=C(C1CC1)N1CCCCN2[C@@H](CO)[C@H](c3ccc(C#CC4(O)CCCC4)cc3)[C@@H]2C1	/	/	20.1	77.1
C[C@@H]1CN([C@@H](C)CO)C(=O)c2cccc(NC(=O)CCCCCC(=O)Nc3ccccc3N)c2O[C@H]1CN(C)CC1CCCCC1	4.8	/	-88.9*	/
C[C@H](CO)N1C[C@H](C)[C@@H](CN(C)Cc2ccc(Oc3ccccc3)cc2)Oc2ccc(NS(=O)(=O)c3cn(C)cn3)cc2CC1=O	-0.1	0.5	-90.2*	-73.9

Compound activity deposited in PubChem BioAssay by Broad Institute.
